Reference: ChEMBL document CHEMBL1781898, “Orally active achiral N-hydroxyformamide inhibitors of ADAM-TS4 (aggrecanase-1) and ADAM-TS5 (aggrecanase-2) for the treatment of osteoarthritis” (Bioorg Med Chem Lett, 2011)

Legend:
Interstitial collagenase = target: T1, Interstitial collagenase (Homo sapiens, UniProt P03956); experiment: Inhibition of recombinant human MMP-1 assessed as substrate cleavage after 20 hrs by fluorescence assay
T1 sequence (P03956 whole entry): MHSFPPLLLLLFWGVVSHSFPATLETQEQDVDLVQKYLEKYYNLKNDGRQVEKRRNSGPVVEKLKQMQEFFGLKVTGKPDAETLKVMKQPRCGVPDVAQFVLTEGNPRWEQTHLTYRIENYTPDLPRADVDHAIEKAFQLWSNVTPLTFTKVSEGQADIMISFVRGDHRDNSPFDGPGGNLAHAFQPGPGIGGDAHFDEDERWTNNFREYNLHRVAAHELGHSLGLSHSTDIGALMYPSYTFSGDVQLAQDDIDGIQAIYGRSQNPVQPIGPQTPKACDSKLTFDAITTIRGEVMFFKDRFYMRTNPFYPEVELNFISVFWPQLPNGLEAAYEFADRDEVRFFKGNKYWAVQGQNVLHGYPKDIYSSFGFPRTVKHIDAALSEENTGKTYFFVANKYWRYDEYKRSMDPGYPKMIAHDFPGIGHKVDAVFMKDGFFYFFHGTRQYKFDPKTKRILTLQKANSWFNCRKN
Outline: (§1)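 Enzyme inhibition IC50s derived from at least six measurements, standard errors normally <5% within an assay; a standard compound run to keep assay-to-assay variability within twofold.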

[1] = Clearance in rat at 2 mg/kg, iv; type: ADME, organism-based; parameters: dose 2 mg/kg, route intravenous; details: in vivo
Outline: (§2)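 Rat iv PK: 2 mg/kg iv, n = 2 animals; clearance, half-life and Vdss determined.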

[2] = Half life in rat at 2 mg/kg, iv; type: ADME, organism-based; parameters: dose 2 mg/kg, route intravenous; details: in vivo; outline: as §2
[3] = Intrinsic clearance in human liver microsomes; type: ADME, Microsome
Outline: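 Human liver microsome metabolism; intrinsic clearance expressed as μL/min/mg, reported as mean of eight separate experiments.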

[4] = target: 72 kDa type IV collagenase (Homo sapiens, UniProt P08253); experiment: Inhibition of recombinant human MMP-2 assessed as substrate cleavage after 20 hrs by fluorescence assay; outline: as §1
72 kDa type IV collagenase, sequence (P08253 whole entry): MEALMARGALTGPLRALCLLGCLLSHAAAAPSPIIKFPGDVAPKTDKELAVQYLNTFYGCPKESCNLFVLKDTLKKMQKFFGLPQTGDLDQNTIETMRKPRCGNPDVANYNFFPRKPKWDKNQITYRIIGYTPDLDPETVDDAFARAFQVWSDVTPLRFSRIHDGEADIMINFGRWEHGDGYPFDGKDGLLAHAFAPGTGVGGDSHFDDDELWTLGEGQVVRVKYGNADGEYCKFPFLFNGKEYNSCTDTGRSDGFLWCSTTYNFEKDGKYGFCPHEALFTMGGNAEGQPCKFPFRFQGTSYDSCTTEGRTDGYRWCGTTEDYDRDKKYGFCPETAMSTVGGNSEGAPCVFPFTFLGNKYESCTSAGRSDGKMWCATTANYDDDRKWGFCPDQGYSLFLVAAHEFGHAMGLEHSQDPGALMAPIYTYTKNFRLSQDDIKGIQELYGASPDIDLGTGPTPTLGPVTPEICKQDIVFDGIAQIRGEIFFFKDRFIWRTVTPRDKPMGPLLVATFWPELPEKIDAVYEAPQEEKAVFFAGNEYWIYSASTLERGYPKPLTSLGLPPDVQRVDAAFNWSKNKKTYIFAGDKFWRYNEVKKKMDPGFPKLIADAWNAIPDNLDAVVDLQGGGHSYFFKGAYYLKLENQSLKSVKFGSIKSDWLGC

[5] = Volume of distribution at steady state in rat at 2 mg/kg, iv; type: ADME, organism-based; parameters: dose 2 mg/kg, route intravenous; details: in vivo, read-out: Vdss; outline: as §2
[6] = target: T2, A disintegrin and metalloproteinase with thrombospondin motifs 4 (Homo sapiens, UniProt O75173); experiment: Inhibition of ADAMTS-4 assessed as substrate cleavage after 16 hrs by fluorescence assay; outline: as §1
T2 sequence (O75173 whole entry): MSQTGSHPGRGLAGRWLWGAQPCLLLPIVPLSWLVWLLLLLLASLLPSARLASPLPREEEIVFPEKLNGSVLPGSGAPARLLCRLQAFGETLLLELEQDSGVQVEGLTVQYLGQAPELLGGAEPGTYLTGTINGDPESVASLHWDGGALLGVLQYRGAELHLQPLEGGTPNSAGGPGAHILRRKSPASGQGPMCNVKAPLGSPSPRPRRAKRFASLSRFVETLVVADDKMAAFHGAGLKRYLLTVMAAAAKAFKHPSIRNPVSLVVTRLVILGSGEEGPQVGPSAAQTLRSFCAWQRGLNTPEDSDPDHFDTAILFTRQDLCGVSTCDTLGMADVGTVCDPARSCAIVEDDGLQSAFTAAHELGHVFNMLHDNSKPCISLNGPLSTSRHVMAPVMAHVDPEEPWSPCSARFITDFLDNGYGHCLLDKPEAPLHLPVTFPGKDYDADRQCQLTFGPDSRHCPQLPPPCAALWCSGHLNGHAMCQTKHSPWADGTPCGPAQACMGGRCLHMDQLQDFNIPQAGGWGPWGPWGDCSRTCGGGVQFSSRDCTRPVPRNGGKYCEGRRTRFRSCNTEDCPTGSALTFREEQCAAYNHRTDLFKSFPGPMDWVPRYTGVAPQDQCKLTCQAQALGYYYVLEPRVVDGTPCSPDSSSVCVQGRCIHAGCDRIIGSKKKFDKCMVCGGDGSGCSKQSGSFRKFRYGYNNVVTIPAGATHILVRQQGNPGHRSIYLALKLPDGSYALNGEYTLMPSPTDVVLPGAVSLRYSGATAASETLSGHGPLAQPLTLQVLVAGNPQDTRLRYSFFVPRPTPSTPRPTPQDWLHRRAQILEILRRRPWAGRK

[7] = target: T3, A disintegrin and metalloproteinase with thrombospondin motifs 5 (Homo sapiens, UniProt Q9UNA0); experiment: Inhibition of ADAMTS-5 assessed as substrate cleavage after 16 hrs by fluorescence assay; outline: as §1
T3 sequence (Q9UNA0 whole entry): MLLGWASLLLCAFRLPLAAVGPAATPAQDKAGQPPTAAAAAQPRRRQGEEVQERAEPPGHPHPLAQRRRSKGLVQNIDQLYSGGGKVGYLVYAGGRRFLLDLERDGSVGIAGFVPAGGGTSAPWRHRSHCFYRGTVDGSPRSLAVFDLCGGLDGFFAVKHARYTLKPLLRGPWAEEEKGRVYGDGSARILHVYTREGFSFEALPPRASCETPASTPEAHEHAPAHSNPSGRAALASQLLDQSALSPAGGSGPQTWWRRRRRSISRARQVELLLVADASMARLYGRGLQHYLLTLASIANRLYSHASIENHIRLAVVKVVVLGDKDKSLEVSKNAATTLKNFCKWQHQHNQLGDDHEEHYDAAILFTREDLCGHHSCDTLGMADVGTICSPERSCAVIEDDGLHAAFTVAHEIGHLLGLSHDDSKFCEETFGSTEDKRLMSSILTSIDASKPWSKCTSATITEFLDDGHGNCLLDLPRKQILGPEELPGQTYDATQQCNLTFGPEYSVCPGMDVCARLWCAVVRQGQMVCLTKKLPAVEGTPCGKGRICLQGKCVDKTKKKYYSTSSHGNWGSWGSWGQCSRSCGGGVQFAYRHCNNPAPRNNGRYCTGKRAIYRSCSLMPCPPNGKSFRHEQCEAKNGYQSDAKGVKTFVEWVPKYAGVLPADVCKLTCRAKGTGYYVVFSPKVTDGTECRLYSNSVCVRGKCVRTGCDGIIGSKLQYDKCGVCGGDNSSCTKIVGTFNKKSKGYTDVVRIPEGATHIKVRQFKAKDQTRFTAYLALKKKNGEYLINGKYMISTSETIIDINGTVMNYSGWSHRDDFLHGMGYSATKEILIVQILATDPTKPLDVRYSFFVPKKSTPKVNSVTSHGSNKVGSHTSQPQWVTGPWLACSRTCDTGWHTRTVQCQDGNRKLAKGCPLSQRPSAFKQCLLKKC

Collagenase 3 = Collagenase 3 (Homo sapiens, UniProt P45452); experiment: Inhibition of recombinant human MMP-13 assessed as substrate cleavage after 20 hrs by fluorescence assay; outline: as §1
[8] = target: Matrix metalloproteinase-9 (Homo sapiens, UniProt P14780); experiment: Inhibition of recombinant human MMP-9 assessed as substrate cleavage after 20 hrs by fluorescence assay; outline: as §1
Matrix metalloproteinase-9, sequence (P14780 whole entry): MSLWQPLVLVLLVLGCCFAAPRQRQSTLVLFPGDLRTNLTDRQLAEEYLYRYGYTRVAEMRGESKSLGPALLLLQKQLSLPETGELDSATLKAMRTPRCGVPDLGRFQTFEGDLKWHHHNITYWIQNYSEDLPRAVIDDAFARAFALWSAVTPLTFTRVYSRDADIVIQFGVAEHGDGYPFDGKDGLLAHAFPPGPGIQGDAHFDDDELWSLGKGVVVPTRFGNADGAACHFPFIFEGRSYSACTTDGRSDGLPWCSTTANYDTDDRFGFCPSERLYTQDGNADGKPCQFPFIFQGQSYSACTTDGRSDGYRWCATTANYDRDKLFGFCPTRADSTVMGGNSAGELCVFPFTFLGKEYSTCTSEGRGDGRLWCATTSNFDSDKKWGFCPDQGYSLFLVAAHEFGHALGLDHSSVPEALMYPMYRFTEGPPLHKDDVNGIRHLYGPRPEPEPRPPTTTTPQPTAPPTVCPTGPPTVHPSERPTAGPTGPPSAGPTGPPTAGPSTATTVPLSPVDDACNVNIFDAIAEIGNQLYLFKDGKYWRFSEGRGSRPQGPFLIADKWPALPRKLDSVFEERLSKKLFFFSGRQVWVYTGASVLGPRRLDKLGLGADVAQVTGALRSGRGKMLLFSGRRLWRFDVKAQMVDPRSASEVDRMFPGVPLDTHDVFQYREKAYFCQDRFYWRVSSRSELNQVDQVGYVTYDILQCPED

[9] = target: Matrix metalloproteinase-14 (Homo sapiens, UniProt P50281); experiment: Inhibition of recombinant human MMP-14 assessed as substrate cleavage after 20 hrs by fluorescence assay; outline: as §1
Cytochrome P450 3A4 = Cytochrome P450 3A4 (Homo sapiens, UniProt P08684); experiment: Inhibition of CYP3A4; type: ADME
Cytochrome P450 3A4, sequence (P08684 whole entry, canonical isoform): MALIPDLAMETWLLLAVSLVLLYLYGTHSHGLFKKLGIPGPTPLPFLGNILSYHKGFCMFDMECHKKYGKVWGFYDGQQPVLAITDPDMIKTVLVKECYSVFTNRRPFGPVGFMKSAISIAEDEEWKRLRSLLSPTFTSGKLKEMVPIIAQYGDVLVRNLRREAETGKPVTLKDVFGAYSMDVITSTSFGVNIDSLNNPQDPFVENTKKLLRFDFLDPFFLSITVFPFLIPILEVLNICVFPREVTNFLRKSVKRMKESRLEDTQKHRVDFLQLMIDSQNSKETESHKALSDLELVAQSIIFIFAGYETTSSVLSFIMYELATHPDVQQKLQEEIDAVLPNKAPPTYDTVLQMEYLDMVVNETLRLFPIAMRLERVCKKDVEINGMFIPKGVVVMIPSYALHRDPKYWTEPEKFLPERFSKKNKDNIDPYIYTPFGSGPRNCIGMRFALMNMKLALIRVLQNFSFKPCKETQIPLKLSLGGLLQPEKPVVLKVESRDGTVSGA
Outline: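 Inhibition of cytochrome P450 isoforms 1A2, 2C9, 2C19, 2D6 and 3A4, reported as pIC50.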

SMILES | IC50 (Interstitial collagenase) [µM] | clearance [1] [mL/min/kg] | half-life [2] [h] | microsomal CLint [3] [µL/min/mg] | IC50 [4] [µM] | Vd [5] [L/kg] | IC50 [6] [µM] | IC50 [7] [µM] | IC50 (Collagenase 3) [µM] | IC50 [8] [µM] | IC50 [9] [µM] | IC50 (Cytochrome P450 3A4) [µM]
Cc1cc(CCC2CCN(S(=O)(=O)CC3(N(O)C=O)CCOCC3)CC2)c(C)cn1 | > 10 | 20 | 4 | 4.3 | 61 | 2 | 0.018 | 3.4 | 46 | > 100 | > 100 | –
Cc1noc(C)c1CCC1CCN(S(=O)(=O)CC2(N(O)C=O)CCN(C)CC2)CC1 | > 10 | – | – | < 2 | > 10 | – | 0.019 | 1.2 | > 10 | > 10 | > 10 | > 10
Cc1noc(C)c1CCC1CCN(S(=O)(=O)CC2(N(O)C=O)CCC(F)(F)CC2)CC1 | > 10 | – | – | 13 | > 10 | – | 0.02 | 0.41 | > 10 | > 10 | > 10 | > 10
Cc1noc(C)c1CCC1CCN(S(=O)(=O)CC2(N(O)C=O)CCS(=O)(=O)CC2)CC1 | > 10 | – | – | 4.9 | > 10 | – | 0.016 | 0.27 | > 10 | > 10 | > 10 | > 10
Cc1noc(C)c1CCC1CCN(S(=O)(=O)CC2(N(O)C=O)CCC2)CC1 | > 10 | – | – | 3.3 | > 10 | – | 0.051 | 1.5 | > 10 | > 10 | > 10 | –
Cc1noc(C)c1CCC1CCN(S(=O)(=O)CC2(N(O)C=O)CCN(C(=O)C3CCC3)CC2)CC1 | > 10 | – | – | 65 | > 10 | – | 0.01 | 0.27 | > 10 | > 10 | > 10 | > 10
Cc1ccncc1CCC1CCN(S(=O)(=O)CC2(N(O)C=O)CCOCC2)CC1 | > 10 | – | – | 3.4 | 3.5 | – | 0.11 | 0.63 | 5.9 | > 10 | > 7.2 | –
CC(=O)N1CCC(CS(=O)(=O)N2CCC(CCc3c(C)noc3C)CC2)(N(O)C=O)CC1 | > 10 | – | – | < 2 | > 10 | – | 0.024 | 0.82 | > 10 | > 10 | > 10 | –

Second part, the molecule after the results:

IC50 (Interstitial collagenase) [µM] | clearance [1] [mL/min/kg] | half-life [2] [h] | microsomal CLint [3] [µL/min/mg] | IC50 [4] [µM] | Vd [5] [L/kg] | IC50 [6] [µM] | IC50 [7] [µM] | IC50 (Collagenase 3) [µM] | IC50 [8] [µM] | IC50 [9] [µM] | IC50 (Cytochrome P450 3A4) [µM] | SMILES
> 10 | 15 | – | < 2 | 1.3 | 2 | 0.0045 | 0.069 | 0.94 | 3.1 | 3.1 | – | Cc1cc(F)ccc1CCC1CCN(S(=O)(=O)CC2(N(O)C=O)CCOCC2)CC1
> 10 | 18 | 6.3 | 8.5 | > 10 | 2 | 0.013 | 0.45 | > 10 | > 10 | > 10 | – | Cc1nsc(C)c1CCC1CCN(S(=O)(=O)CC2(N(O)C=O)CCOCC2)CC1
> 10 | – | – | 12 | > 10 | – | 0.0097 | 0.25 | > 10 | > 10 | > 10 | > 10 | Cc1noc(C)c1CCC1CCN(S(=O)(=O)CC2(N(O)C=O)CCOC(C)(C)C2)CC1 (stereo not given)
> 6.7 | – | – | – | – | – | 0.53 | – | 0.57 | – | 2.9 | > 10 | CN1CCC(CS(=O)(=O)N2CCN(c3ccc(F)cc3)CC2)(N(O)C=O)CC1
> 10 | – | – | – | – | – | – | – | 0.154 | – | 0.226 | 1 | CC(CS(=O)(=O)N1CCN(c2ccc(F)cc2)CC1)N(O)C=O (racemic)
> 10 | – | – | – | – | – | 0.092 | – | 1.4 | – | 1.4 | > 10 | CC(C)(CS(=O)(=O)N1CCN(c2ccc(F)cc2)CC1)N(O)C=O
